{"source": "paper PMC6896334", "about": "(Cell reports, 2019)", "key": {"E47-ID1 cellular complex": {"target": "T1, E47-ID1 cellular complex (Homo sapiens, UniProt P41134)", "T1 sequence (P41134 1-155)": "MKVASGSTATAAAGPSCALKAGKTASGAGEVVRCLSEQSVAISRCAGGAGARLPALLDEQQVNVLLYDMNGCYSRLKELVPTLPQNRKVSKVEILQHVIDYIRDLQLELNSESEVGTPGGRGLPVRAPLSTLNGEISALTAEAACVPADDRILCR", "assay": "Immunoprecipitation of endogenous ID1 and E47 in HCT116 cells", "type": "cell-based", "settings": "HCT116, 60 μM, 1 h", "how_it_was_run": "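HCT116 cells were exposed for 1 h and lysed in NP40 or RIPA buffer with phosphatase/protease inhibitors, then cleared 15 min at 15,000 rpm, 4°C. Lysates were immunoprecipitated overnight at 4°C with anti-ID1 or anti-E2A plus protein G/A beads, washed four times and eluted in SDS sample buffer. SDS-PAGE/PVDF blots (5% milk in TBS-0.1% Tween20) were probed for ID1 (1:500) or E2A (1:1000), alongside whole-cell lysate blots.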"}, "Water solubility": {"assay": "Water solubility", "type": "physicochemical"}, "HUVECs [1]": {"test_system": "HUVECs", "assay": "HUVEC cell cycle analysis", "type": "cell-based, human", "settings": "20 μM, 24 h", "how_it_was_run": "(§1)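 Cells exposed to test compound or DMSO, then trypsinised, PBS-washed and fixed in 70% ethanol at −20°C. After centrifugation and PBS wash, cells were stained in PI/RNase buffer for 15 min at room temperature. DNA content was analysed by flow cytometry.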"}, "Id1 (59–104)": {"target": "T2, Id1 (59–104) (Mus musculus, UniProt P20067)", "T2 sequence (P20067 59-104)": "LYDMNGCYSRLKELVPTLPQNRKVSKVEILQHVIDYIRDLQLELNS", "assay": "UV crosslinking of AGX51-XL2 to purified Id1 and mass spectrometry", "type": "binding", "settings": "10-fold excess of AGX51", "how_it_was_run": "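Purified Id1 (aa 59–104, 1 µg) was mixed in the dark with 19.7 ng of a benzophenone photoreactive test-compound analog in DMSO and UV-irradiated for 20 min, with a no-UV control. Samples were run in the dark on a 15% denaturing gel and silver stained. Bands were excised for mass spectrometry.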"}, "ID1, ID2, ID3, and ID4": {"test_system": "ID1, ID2, ID3, and ID4", "assay": "Western blot for ID proteins in HCT116 cells", "type": "cell-based, human", "settings": "HCT116, 40 μM, 0-48 hours"}, "Cyclin D1": {"test_system": "Cyclin D1", "assay": "Western blot for Cyclin D1 in HUVECs", "type": "cell-based, human", "settings": "0–40 μM, 24 h", "how_it_was_run": "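HUVECs treated with 0–40 µM test compound for 24 h. Whole-cell lysates were immunoblotted for the target protein. Infrared band intensities were blank-subtracted and normalised to tubulin.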"}, "HCT116 cells [2]": {"test_system": "HCT116 cells", "assay": "HCT116 cell cycle analysis", "type": "cell-based, human", "settings": "HCT116, 40 μM, 4-24 hours", "how_it_was_run": "as §1"}, "HCT116 cells [3]": {"test_system": "HCT116 cells", "assay": "HCT116 cell viability", "type": "cell-based, human", "how_it_was_run": "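MTT viability: cells seeded at 5000/well and left overnight, then exposed to the test compound for 24 h. MTT (5 mg/mL) was added for 4 h, medium removed and formazan dissolved in DMSO. Absorbance was read at 570 nm.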"}, "[4]": {"test_system": "choroidal neovascularization", "assay": "Laser-induced choroidal neovascularization", "type": "in vivo, mouse", "how_it_was_run": "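Female C57BL/6 mice aged 4–6 weeks had laser rupture of Bruch's membrane at three sites per eye. Test compounds (1 or 5 µg) or DMSO were given intravitreally. At day 14, choroidal flat mounts were stained with FITC-Griffonia simplicifolia lectin, and CNV area was measured by fluorescence image analysis by an observer masked to group.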"}, "4T1 cells": {"test_system": "4T1 cells", "assay": "4T1 cell-based IC50", "settings": "Mus musculus, 4T1, 24 h", "how_it_was_run": "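4T1 cells exposed to 0–20 µM test compound for 24 h. Whole-cell lysates were immunoblotted for Id1. Band intensities were read on 700/800 nm infrared channels, blank-subtracted and normalised to tubulin, and IC50 was taken from these blots.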"}, "Id1 crystals": {"target": "T3, Id1 crystals (Mus musculus, UniProt P20067)", "T3 sequence (P20067 51-104)": "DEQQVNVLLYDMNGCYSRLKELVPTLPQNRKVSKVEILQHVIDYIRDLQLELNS", "assay": "Exposure of Id1 crystals to compound", "settings": "DMSO alone had no such effect", "how_it_was_run": "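Mouse Id1 (residues 51–104) crystals grown by hanging-drop vapour diffusion at 4°C. Protein at 2.8 mg/mL (20 mM Tris pH 8.0, 0.25 M NaCl, 5 mM DTT) was mixed 1:1 with reservoir of 0.1 M sodium citrate pH 6.5, 0.2 M magnesium acetate and 10% PEG8000.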"}, "HUVECs [5]": {"test_system": "HUVECs", "assay": "HUVEC cell branching assay on matrigel", "type": "cell-based, human", "settings": "0–40 μM, 18–20 h on matrigel, vs vehicle, p < 0.05", "how_it_was_run": "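HUVECs (80,000 per well) in EGM-2 containing the test compound at the indicated concentration were plated on Matrigel pre-solidified for 30 min at 37°C. After 18–20 h, media was removed and wells were fixed in 10% buffered formalin for 15 min. Tubes were imaged by inverted microscope at 10x. Nodes, junctions, meshes and total branching length were scored by Angiogenesis Analyzer, n = 4 per concentration, Wilcoxon test.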"}}, "data": [{"smiles": "CCC(=O)N(CCC(c1ccc2c(c1)OCO2)c1ccccc1OC)Cc1ccccc1", "note": "(stereo not drawn) [AGX51, N-(3-(benzo[d][1,3]dioxol-5-yl)-3-(2-methoxyphenyl)propyl)-N-benzylpropionamide]", "values": [{"measurement": "levels of co-precipitated E47 / ID1", "setting": "E47-ID1 cellular complex", "result": "markedly reduced the levels of the co-precipitated proteins"}, {"measurement": "water solubility", "setting": "Water solubility", "result": "water insoluble"}, {"measurement": "cell cycle effect", "setting": "HUVECs [1]", "result": "G0/G1 growth arrest"}, {"measurement": "AGX51-XL2 binding to Id1 in the presence of competitor", "setting": "Id1 (59–104)", "result": "significant decrease in AGX51-XL2 binding to Id1"}, {"measurement": "ID1, ID2, ID3 and ID4 protein levels", "setting": "ID1, ID2, ID3, and ID4", "result": "reduced levels of ID1, ID2, ID3, and ID4"}, {"measurement": "Cyclin D1 levels", "setting": "Cyclin D1", "result": "reduction in Cyclin D1 levels"}, {"measurement": "cell cycle effect", "setting": "HCT116 cells [2]", "result": "G0/G1 growth arrest"}, {"measurement": "cell viability (MTT)", "setting": "HCT116 cells [3]; HCT116, 40 μM, 24 hours", "result": "reduced cell viability"}, {"measurement": "IC50", "setting": "HCT116 cells [3]; Homo sapiens, HCT-116, 24 h", "result": 22.3, "unit": "µM"}, {"measurement": "area of CNV", "setting": "[4]; intravitreal 5 μg on days 1 and 7, day 14, p < 0.05", "result": "effective at significantly reducing CNV"}, {"measurement": "area of CNV", "setting": "[4]; twice-daily i.p. injections ~30 mg/kg (500 μg), 14 days, vs vehicle, p < 0.05", "result": "significantly reduced CNV"}, {"measurement": "area of CNV", "setting": "[4]; two intravitreal injections of 10 μg 1 week apart, day 14, vs vehicle, p < 0.05", "result": "significantly suppressed CNV"}, {"measurement": "IC50", "setting": "4T1 cells", "result": 26.7, "unit": "µM"}, {"measurement": "effect on Id1 crystals", "setting": "Id1 crystals", "result": "the crystals melted"}, {"measurement": "vascular branching (nodes, junctions, meshes, total branching length)", "setting": "HUVECs [5]", "result": "significantly impaired in a dose-dependent manner"}]}]}
